test system: HL-60; test: Antiproliferative activity against human HL60 cells assessed as growth inhibition incubated up to 4 days by MTS assay; format: functional, cell-based; settings: HL-60, 96 h
How it was run: (§1)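 Five human tumour cell lines were assayed by MTS. IC50 is the compound concentration that cuts optical density of treated cells by 50% relative to untreated cells. Mean of three independent determinations.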

| IC50 [µM] | Compound |
| --- | --- |
| 4.38 | O=C(C[n+]1ccn(C(c2ccccc2)c2cc3ccccc3oc2=O)c1)c1ccc2ccccc2c1 (stereo not given) |
| > 20 | Cc1n(C(c2ccccc2)c2cc3ccccc3oc2=O)c2ccccc2[n+]1CC(=O)c1ccccc1 (stereo not given) |
| 2.91 | O=C(C[n+]1cn(C(c2ccccc2)c2cc3ccccc3oc2=O)c2ccccc21)c1ccc(-c2ccccc2)cc1.[Br-] (stereo not given) |
| > 20 | O=C(C[n+]1ccn(C(c2ccccc2)c2cc3ccccc3oc2=O)c1)c1ccccc1 (stereo not given) |
| > 20 | Cc1n(C(c2ccccc2)c2cc3ccccc3oc2=O)c2ccccc2[n+]1CC(=O)c1ccc(Br)cc1 (stereo not given) |
| 2.77 | Cc1n(C(c2ccccc2)c2cc3ccccc3oc2=O)c2ccccc2[n+]1CC(=O)c1ccc(-c2ccccc2)cc1 (stereo not given) |
| 5.95 | O=C(C[n+]1cn(C(c2ccccc2)c2cc3ccccc3oc2=O)c2ccccc21)c1ccc(Br)cc1 (stereo not given) |
| > 20 | O=c1oc2ccccc2cc1C(c1ccccc1)n1ccnc1 (stereo not given) |
| > 20 | Cc1cc2ncn(C(c3ccccc3)c3cc4ccccc4oc3=O)c2cc1C (stereo not given) |
| 2.45 | Cc1cc2c(cc1C)[n+](CC(=O)c1ccc(Br)cc1)cn2C(c1ccccc1)c1cc2ccccc2oc1=O.[Br-] (stereo not given) |
| 1.55 | COc1ccc(C(=O)C[n+]2cn(C(c3ccccc3)c3cc4ccccc4oc3=O)c3cc(C)c(C)cc32)cc1.[Br-] (stereo not given) |
| 2.07 | Cc1cc2c(cc1C)[n+](CC(=O)c1ccc(-c3ccccc3)cc1)cn2C(c1ccccc1)c1cc2ccccc2oc1=O (stereo not given) |
| > 20 | COc1ccc(C(=O)C[n+]2ccn(C(c3ccccc3)c3cc4ccccc4oc3=O)c2)cc1 (stereo not given) |
| > 20 | O=C(C[n+]1ccn(C(c2ccccc2)c2cc3ccccc3oc2=O)c1)c1ccc(Br)cc1 (stereo not given) |

test system: SMMC-7721; test: Antiproliferative activity against human SMMC7721 cells assessed as growth inhibition incubated up to 4 days by MTS assay; format: functional, cell-based; settings: SMMC-7721, 96 h; how it was run: as §1

| IC50 [µM] | Compound |
| --- | --- |
| > 20 | O=C(C[n+]1ccn(C(c2ccccc2)c2cc3ccccc3oc2=O)c1)c1ccc2ccccc2c1 (stereo not given) |
| > 20 | Cc1n(C(c2ccccc2)c2cc3ccccc3oc2=O)c2ccccc2[n+]1CC(=O)c1ccccc1 (stereo not given) |
| 4.7 | O=C(C[n+]1cn(C(c2ccccc2)c2cc3ccccc3oc2=O)c2ccccc21)c1ccc(-c2ccccc2)cc1.[Br-] (stereo not given) |
| > 20 | O=C(C[n+]1ccn(C(c2ccccc2)c2cc3ccccc3oc2=O)c1)c1ccccc1 (stereo not given) |
| > 20 | Cc1n(C(c2ccccc2)c2cc3ccccc3oc2=O)c2ccccc2[n+]1CC(=O)c1ccc(Br)cc1 (stereo not given) |
| 5.05 | Cc1n(C(c2ccccc2)c2cc3ccccc3oc2=O)c2ccccc2[n+]1CC(=O)c1ccc(-c2ccccc2)cc1 (stereo not given) |
| 8.2 | O=C(C[n+]1cn(C(c2ccccc2)c2cc3ccccc3oc2=O)c2ccccc21)c1ccc(Br)cc1 (stereo not given) |
| > 20 | O=c1oc2ccccc2cc1C(c1ccccc1)n1ccnc1 (stereo not given) |
| > 20 | Cc1cc2ncn(C(c3ccccc3)c3cc4ccccc4oc3=O)c2cc1C (stereo not given) |
| 4.19 | Cc1cc2c(cc1C)[n+](CC(=O)c1ccc(Br)cc1)cn2C(c1ccccc1)c1cc2ccccc2oc1=O.[Br-] (stereo not given) |
| 4.72 | COc1ccc(C(=O)C[n+]2cn(C(c3ccccc3)c3cc4ccccc4oc3=O)c3cc(C)c(C)cc32)cc1.[Br-] (stereo not given) |
| 1.91 | Cc1cc2c(cc1C)[n+](CC(=O)c1ccc(-c3ccccc3)cc1)cn2C(c1ccccc1)c1cc2ccccc2oc1=O (stereo not given) |
| > 20 | COc1ccc(C(=O)C[n+]2ccn(C(c3ccccc3)c3cc4ccccc4oc3=O)c2)cc1 (stereo not given) |
| > 20 | O=C(C[n+]1ccn(C(c2ccccc2)c2cc3ccccc3oc2=O)c1)c1ccc(Br)cc1 (stereo not given) |

test system: A549; test: Antiproliferative activity against human A549 cells assessed as growth inhibition incubated up to 4 days by MTS assay; format: functional, cell-based; settings: A549, 96 h; how it was run: as §1

| IC50 [µM] | Compound |
| --- | --- |
| > 20 | O=C(C[n+]1ccn(C(c2ccccc2)c2cc3ccccc3oc2=O)c1)c1ccc2ccccc2c1 (stereo not given) |
| > 20 | Cc1n(C(c2ccccc2)c2cc3ccccc3oc2=O)c2ccccc2[n+]1CC(=O)c1ccccc1 (stereo not given) |
| 7.47 | O=C(C[n+]1cn(C(c2ccccc2)c2cc3ccccc3oc2=O)c2ccccc21)c1ccc(-c2ccccc2)cc1.[Br-] (stereo not given) |
| > 20 | O=C(C[n+]1ccn(C(c2ccccc2)c2cc3ccccc3oc2=O)c1)c1ccccc1 (stereo not given) |
| > 20 | Cc1n(C(c2ccccc2)c2cc3ccccc3oc2=O)c2ccccc2[n+]1CC(=O)c1ccc(Br)cc1 (stereo not given) |
| 5.1 | Cc1n(C(c2ccccc2)c2cc3ccccc3oc2=O)c2ccccc2[n+]1CC(=O)c1ccc(-c2ccccc2)cc1 (stereo not given) |
| 11.9 | O=C(C[n+]1cn(C(c2ccccc2)c2cc3ccccc3oc2=O)c2ccccc21)c1ccc(Br)cc1 (stereo not given) |
| > 20 | O=c1oc2ccccc2cc1C(c1ccccc1)n1ccnc1 (stereo not given) |
| > 20 | Cc1cc2ncn(C(c3ccccc3)c3cc4ccccc4oc3=O)c2cc1C (stereo not given) |
| 4.89 | Cc1cc2c(cc1C)[n+](CC(=O)c1ccc(Br)cc1)cn2C(c1ccccc1)c1cc2ccccc2oc1=O.[Br-] (stereo not given) |
| 5.65 | COc1ccc(C(=O)C[n+]2cn(C(c3ccccc3)c3cc4ccccc4oc3=O)c3cc(C)c(C)cc32)cc1.[Br-] (stereo not given) |
| 2.14 | Cc1cc2c(cc1C)[n+](CC(=O)c1ccc(-c3ccccc3)cc1)cn2C(c1ccccc1)c1cc2ccccc2oc1=O (stereo not given) |
| > 20 | COc1ccc(C(=O)C[n+]2ccn(C(c3ccccc3)c3cc4ccccc4oc3=O)c2)cc1 (stereo not given) |
| > 20 | O=C(C[n+]1ccn(C(c2ccccc2)c2cc3ccccc3oc2=O)c1)c1ccc(Br)cc1 (stereo not given) |

test system: MCF7; test: Antiproliferative activity against human MCF7 cells assessed as growth inhibition incubated up to 4 days by MTS assay; format: functional, cell-based; settings: MCF7, 96 h; how it was run: as §1

| IC50 [µM] | Compound |
| --- | --- |
| 7.27 | O=C(C[n+]1ccn(C(c2ccccc2)c2cc3ccccc3oc2=O)c1)c1ccc2ccccc2c1 (stereo not given) |
| > 20 | Cc1n(C(c2ccccc2)c2cc3ccccc3oc2=O)c2ccccc2[n+]1CC(=O)c1ccccc1 (stereo not given) |
| 0.96 | O=C(C[n+]1cn(C(c2ccccc2)c2cc3ccccc3oc2=O)c2ccccc21)c1ccc(-c2ccccc2)cc1.[Br-] (stereo not given) |
| > 20 | O=C(C[n+]1ccn(C(c2ccccc2)c2cc3ccccc3oc2=O)c1)c1ccccc1 (stereo not given) |
| > 20 | Cc1n(C(c2ccccc2)c2cc3ccccc3oc2=O)c2ccccc2[n+]1CC(=O)c1ccc(Br)cc1 (stereo not given) |
| 2.86 | Cc1n(C(c2ccccc2)c2cc3ccccc3oc2=O)c2ccccc2[n+]1CC(=O)c1ccc(-c2ccccc2)cc1 (stereo not given) |
| 1.24 | O=C(C[n+]1cn(C(c2ccccc2)c2cc3ccccc3oc2=O)c2ccccc21)c1ccc(Br)cc1 (stereo not given) |
| > 20 | O=c1oc2ccccc2cc1C(c1ccccc1)n1ccnc1 (stereo not given) |
| > 20 | Cc1cc2ncn(C(c3ccccc3)c3cc4ccccc4oc3=O)c2cc1C (stereo not given) |
| 2.29 | Cc1cc2c(cc1C)[n+](CC(=O)c1ccc(Br)cc1)cn2C(c1ccccc1)c1cc2ccccc2oc1=O.[Br-] (stereo not given) |
| 1.58 | COc1ccc(C(=O)C[n+]2cn(C(c3ccccc3)c3cc4ccccc4oc3=O)c3cc(C)c(C)cc32)cc1.[Br-] (stereo not given) |
| 1.66 | Cc1cc2c(cc1C)[n+](CC(=O)c1ccc(-c3ccccc3)cc1)cn2C(c1ccccc1)c1cc2ccccc2oc1=O (stereo not given) |
| > 20 | COc1ccc(C(=O)C[n+]2ccn(C(c3ccccc3)c3cc4ccccc4oc3=O)c2)cc1 (stereo not given) |
| > 20 | O=C(C[n+]1ccn(C(c2ccccc2)c2cc3ccccc3oc2=O)c1)c1ccc(Br)cc1 (stereo not given) |

test system: SW480; test: Antiproliferative activity against human SW480 cells assessed as growth inhibition incubated up to 4 days by MTS assay; format: functional, cell-based; settings: SW480, 96 h; how it was run: as §1

| IC50 [µM] | Compound |
| --- | --- |
| 8.03 | O=C(C[n+]1ccn(C(c2ccccc2)c2cc3ccccc3oc2=O)c1)c1ccc2ccccc2c1 (stereo not given) |
| > 20 | Cc1n(C(c2ccccc2)c2cc3ccccc3oc2=O)c2ccccc2[n+]1CC(=O)c1ccccc1 (stereo not given) |
| 1.63 | O=C(C[n+]1cn(C(c2ccccc2)c2cc3ccccc3oc2=O)c2ccccc21)c1ccc(-c2ccccc2)cc1.[Br-] (stereo not given) |
| > 20 | O=C(C[n+]1ccn(C(c2ccccc2)c2cc3ccccc3oc2=O)c1)c1ccccc1 (stereo not given) |
| > 20 | Cc1n(C(c2ccccc2)c2cc3ccccc3oc2=O)c2ccccc2[n+]1CC(=O)c1ccc(Br)cc1 (stereo not given) |
| 2.88 | Cc1n(C(c2ccccc2)c2cc3ccccc3oc2=O)c2ccccc2[n+]1CC(=O)c1ccc(-c2ccccc2)cc1 (stereo not given) |
| 1.65 | O=C(C[n+]1cn(C(c2ccccc2)c2cc3ccccc3oc2=O)c2ccccc21)c1ccc(Br)cc1 (stereo not given) |
| > 20 | O=c1oc2ccccc2cc1C(c1ccccc1)n1ccnc1 (stereo not given) |
| > 20 | Cc1cc2ncn(C(c3ccccc3)c3cc4ccccc4oc3=O)c2cc1C (stereo not given) |
| 0.2 | Cc1cc2c(cc1C)[n+](CC(=O)c1ccc(Br)cc1)cn2C(c1ccccc1)c1cc2ccccc2oc1=O.[Br-] (stereo not given) |
| 0.36 | COc1ccc(C(=O)C[n+]2cn(C(c3ccccc3)c3cc4ccccc4oc3=O)c3cc(C)c(C)cc32)cc1.[Br-] (stereo not given) |
| 8.03 | Cc1cc2c(cc1C)[n+](CC(=O)c1ccc(-c3ccccc3)cc1)cn2C(c1ccccc1)c1cc2ccccc2oc1=O (stereo not given) |
| > 20 | COc1ccc(C(=O)C[n+]2ccn(C(c3ccccc3)c3cc4ccccc4oc3=O)c2)cc1 (stereo not given) |
| > 20 | O=C(C[n+]1ccn(C(c2ccccc2)c2cc3ccccc3oc2=O)c1)c1ccc(Br)cc1 (stereo not given) |

test system: SW480; test: Potency index, ratio of cisplatin IC50 to compound IC50 for antiproliferative activity against human SW480 cells assessed as growth inhibition; format: functional; settings: not given

| Compound | Ratio IC50 |
| --- | --- |
| O=C(C[n+]1cn(C(c2ccccc2)c2cc3ccccc3oc2=O)c2ccccc21)c1ccc(-c2ccccc2)cc1.[Br-] (stereo not given) | 4.9 |
| Cc1cc2c(cc1C)[n+](CC(=O)c1ccc(Br)cc1)cn2C(c1ccccc1)c1cc2ccccc2oc1=O.[Br-] (stereo not given) | 40 |
| COc1ccc(C(=O)C[n+]2cn(C(c3ccccc3)c3cc4ccccc4oc3=O)c3cc(C)c(C)cc32)cc1.[Br-] (stereo not given) | 22.2 |

test system: MCF7; test: Potency index, ratio of cisplatin IC50 to compound IC50 for antiproliferative activity against human MCF7 cells assessed as growth inhibition; format: functional; settings: not given

| Compound | Ratio IC50 |
| --- | --- |
| O=C(C[n+]1cn(C(c2ccccc2)c2cc3ccccc3oc2=O)c2ccccc21)c1ccc(-c2ccccc2)cc1.[Br-] (stereo not given) | 10.2 |
| COc1ccc(C(=O)C[n+]2cn(C(c3ccccc3)c3cc4ccccc4oc3=O)c3cc(C)c(C)cc32)cc1.[Br-] (stereo not given) | 6.2 |

From ChEMBL document CHEMBL4610035, “Synthesis and biological evaluation of novel 3-benzylcoumarin-imidazolium salts” (Bioorg Med Chem Lett, 2020)
